For one series, the system named is Calu-6. Nature of the series: Antiproliferative activity against human Calu-6 cells assessed as reduction in cell proliferation measured after 72 hrs by celltiter-glo assay. The series is classed as functional, cell-based. To be noted: Calu-6, 72 h. The gist of the method:
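Cells in RPMI 1640 with 10% heat-inactivated FBS at 37°C and 5% CO₂ were seeded at 2 to 3 × 10³ per well. […] Growth was read as cellular ATP by CellTiter-Glo.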
Background: Cellular ATP, detected with luciferase, serves as a proxy for viable cell number.

The next series has as its system HCC827. Nature of the series: Synergistic antiproliferative activity against human HCC827 cells assessed as combination index at ED75 measured after 72 hrs in presence of erlotinib by celltiter-glo assay. The series is classed as functional. Put shortly:
(§1)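 Cells grown in RPMI 1640 with 10% heat-inactivated FBS at 37°C, 5% CO₂. Seeded at 2 to 3 × 10³ per well; drugs added 24 h later. […] Viability read as cellular ATP by CellTiter-Glo. CI calculated by Chou–Talalay from median-effect plots at ED50, ED75 and ED90.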

The next series relates to NCI-H1299. Nature of the series: Synergistic antiproliferative activity against human NCI-H1299 cells assessed as combination index at ED90 measured after 72 hrs in presence of erlotinib by celltiter-glo assay. The series is classed as functional.
Series [1] has as its target RAC-alpha serine/threonine-protein kinase (Homo sapiens) (UniProt P31749). Nature of the series: Inhibition of AKT in human A-431 cells assessed as reduction in S6 phosphorylation at S240/S244 residues at 5 umol/L measured after 5 hrs in presence of erlotinib by Western blot analysis. Type of series: cell-based. To be noted: dose 5.0 µmol/L. The gist of the method:
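Cells were lysed in Tris-HCl pH 7.5, 150 mM NaCl, 1% Triton X-100 with protease and phosphatase inhibitors. Lysates were run on SDS-PAGE, transferred to nitrocellulose and probed with phospho-specific antibodies.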
A general note: A western blot detects proteins with antibodies after separation by electrophoresis.

For series [2] the target is unchanged. Nature of the series: Inhibition of AKT in human HCC827 cells assessed as reduction in PRAS40 phosphorylation at T246 residue at 5 umol/L measured after 5 hrs in presence of erlotinib by Western blot analysis. The series is classed as cell-based. To be noted: dose 5.0 µmol/L.
A short description of series [3]: In vivo inhibition of AKT phosphorylation at S473 residue in human NCI-H292 cells xenografted mouse at 120 mg/kg, po administered as single dose 2 hrs post-erlotinib treatment measured after 12 hrs by Western blot analysis relative to control. Type of series: functional. (Xenograft models place foreign cells or tissue in a host animal.)
Series [4] is described as follows: Toxicity in human NCI-H292 cells xenografted CD-1 mouse assessed as weight loss at 120 mg/kg, po administered 3 times per week for 2 weeks starting 2 hrs post-erlotinib treatment and measured on day 16. The series is classed as organism-based. The conditions noted are these: in vivo, 384 h, time 16 day. Put shortly:
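Female CD1-nude mice bearing s.c. NCI-H292 tumours (cells in 50% Matrigel/50% PBS, left flank), randomized at mean 0.2 cm³, n=5/group. Body weight monitored; treatment period ended day 16.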

The test system of the next series is MDA-MB-468. Nature of the series: Synergistic antiproliferative activity against lapatinib pretreated human MDA-MB-468 cells assessed as combination index at ED50 measured after 72 hrs by celltiter-glo assay. Type of series: functional.
The subject of series [5] is HCC70. Nature of the series: Synergistic antiproliferative activity against lapatinib pretreated human HCC70 cells assessed as combination index at ED75 measured after 72 hrs by celltiter-glo assay. Type of series: functional.
Series [6] deals with HCC70. Nature of the series: Synergistic antiproliferative activity against human HCC70 cells assessed as combination index at ED90 treated 24 hrs prior to lapatinib and measured after 72 hrs by celltiter-glo assay. Type of series: functional. The conditions noted are these: time 96 hrs.
Series [7] deals with SK-OV-3. Description: Synergistic antiproliferative activity against human SK-OV-3 cells assessed as combination index at ED90 treated 24 hrs prior to lapatinib and measured after 72 hrs by celltiter-glo assay. The series is classed as functional. The conditions noted are these: time 96 hrs.
For series [8], the system named is SK-OV-3. Nature of the series: Antitumor activity against human SK-OV-3 cells xenografted in po dosed CB17/icr SCID mouse assessed as tumor growth inhibition administered 3 times per week for 2 weeks starting 2 hrs post lapatinib treatment and measured twice a week during compound dosing by caliper method. The series is classed as functional, organism-based. To be noted: dose 60-120 mg/kg. Put shortly:
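SK-OV-3 cells were implanted s.c. into female C.B-17/ICR-scid mice, which were randomized at 0.13 cm³, n = 5. Lapatinib (water) was given at 100 mg/kg po on days 0–4 and 7–11. MK-2206 (30% Captisol) was given at 60 or 120 mg/kg po on days 0, 2, 4, 7, 9, 11. Tumor volume by calipers twice weekly.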

Series [9] can be described thus: Toxicity in human SK-OV-3 cells xenografted CB17/icr SCID mouse assessed as mortality at 60 to 120 mg/kg, po administered 3 times per week for 2 weeks starting 2 hrs post lapatinib treatment and measured during compound dosing. Type of series: organism-based. To be noted: in vivo, 336 h, dose 60-120 mg/kg. The gist of the method: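 SK-OV-3 cells in 50% Matrigel/PBS injected s.c. into flank of female C.B-17/ICR-scid mice; dosing began after 3 wk, randomized at mean tumour 0.13 cm³ (n = 5). Lapatinib 100 mg/kg p.o. in distilled water 5 d/wk for 2 wk; MK-2206 in 30% Captisol p.o. days 0, 2, 4, 7, 9, 11. Body weight and physical signs monitored.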

The next series has as its system BT-20. Nature of the series: Synergistic antiproliferative activity against human BT-20 cells assessed as combination index at ED50 measured after 72 hrs in presence of docetaxel by celltiter-glo assay. The series is classed as functional. The gist of the method:
as §1

The next series deals with MDA-MB-231. Description: Synergistic antiproliferative activity against human MDA-MB-231 cells assessed as combination index at ED75 measured after 72 hrs in presence of docetaxel by celltiter-glo assay. Type of series: functional. Put shortly: as §1
In series [10] the test system is HCC70. Nature of the series: Synergistic antiproliferative activity against human HCC70 cells assessed as combination index at ED90 measured after 72 hrs in presence of docetaxel by celltiter-glo assay. Type of series: functional. Put shortly: as §1
The test system of a further series is A2780. Nature of the series: Synergistic antiproliferative activity against human A2780 cells assessed as combination index at ED50 measured after 72 hrs in presence of doxorubicin by celltiter-glo assay. The series is classed as functional. The gist of the method:
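Cells were seeded at 2–3 × 10³ per well in RPMI 1640 with 10% FBS. At 24 h, MK-2206 and the partner drug were added simultaneously at constant concentration ratios spanning each agent's IC₅₀, for 72 h. Growth was read as cellular ATP by CellTiter-Glo. CI was taken from median-effect plots of each agent alone and in combination (Chou–Talalay), at ED₅₀, ED₇₅ and ED₉₀.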

For series [11], the system named is NCI-H460. Nature of the series: Synergistic antiproliferative activity against human NCI-H460 cells assessed as combination index at ED50 measured after 72 hrs in presence of 5-FU by celltiter-glo assay. Type of series: functional.
For series [12], the system named is NCI-H460. Nature of the series: Synergistic antiproliferative activity against human NCI-H460 cells assessed as combination index at ED50 measured after 72 hrs in presence of carboplatin by celltiter-glo assay. Type of series: functional.
Series [13] in a line: Toxicity in human NCI-H460 cells xenografted CD1 nude mouse assessed as body weight loss at 120 mg/kg, po administered 3 times per week for 2 weeks measured on day 14 to 16 in presence of gemcitabine. The series is classed as organism-based. To be noted: in vivo, 336 h, time 14-16 day. Put shortly:
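NCI-H460 cells in 50% Matrigel/PBS injected s.c. into flank of CD1-nude mice; randomized at mean tumour 0.2 cm³ (n = 5). MK-2206 in 30% Captisol, 120 mg/kg p.o. days 0, 2, 4, 7, 9, 11. Carboplatin 50 mg/kg i.v. in saline days 0 and 7 (from day 12 after implant), or gemcitabine 100 mg/kg i.v. in saline days 0 and 7 (from day 8). Body weight monitored.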

The subject of the next series is NCI-H1703. Nature of the series: Induction of apoptosis in human NCI-H1703 cells assessed as fold induction of capsase-3/7 activity measured after 24 to 48 hrs in presence of gemcitabine by caspase-glo 3/7 assay. Type of series: functional. The conditions noted are these: time 24-48 hrs.

The structures appear in SMILES notation. Active and inactive are the calls of the source. No cut-off for these calls is given here.

Sequence of RAC-alpha serine/threonine-protein kinase (Homo sapiens) (P31749 whole entry): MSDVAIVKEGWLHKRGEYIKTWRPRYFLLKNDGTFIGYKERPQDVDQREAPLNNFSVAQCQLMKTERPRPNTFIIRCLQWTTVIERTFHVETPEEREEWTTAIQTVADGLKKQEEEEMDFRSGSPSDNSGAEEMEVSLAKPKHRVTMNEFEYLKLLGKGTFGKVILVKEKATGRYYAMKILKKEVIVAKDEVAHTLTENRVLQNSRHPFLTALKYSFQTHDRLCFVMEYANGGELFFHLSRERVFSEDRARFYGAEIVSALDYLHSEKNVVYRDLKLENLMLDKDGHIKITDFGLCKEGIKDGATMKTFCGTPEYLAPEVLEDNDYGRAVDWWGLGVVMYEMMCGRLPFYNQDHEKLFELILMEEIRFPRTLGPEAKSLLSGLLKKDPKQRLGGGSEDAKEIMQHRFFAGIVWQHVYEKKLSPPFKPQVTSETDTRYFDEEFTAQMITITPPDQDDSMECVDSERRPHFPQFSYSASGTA

As for `Cl.NC1(c2ccc(-c3nc4ccn5c(=O)[nH]nc5c4cc3-c3ccccc3)cc2)CCC1`, in the series on Calu-6, the IC50 came to 28.6 µM. In addition, the CI75 in the series with HCC827 is given as 0.18; in the series on HCC70 [5] it was 0.18; with MDA-MB-231 it was 0.7. Also, the CI90 worked out at 0.52 in the series with NCI-H1299, 0.18 with HCC70 [6], 0.18 with SK-OV-3 [7] and 0.5 in the series on HCC70 [10]. The inhibition result in [1] and in series [2] was “Active” in each case. This compound came in with an inhibition in vivo at 120 mg/kg in series [3] of 79.9%. The Activity result in [4], in series [9] and in [13] was “Non-Toxic” in each case. Moreover, the CI50 is listed as 0.18 in the series on MDA-MB-468; 1 in the series with BT-20; 0.7 in the series with A2780; 0.66 in the series on NCI-H460 [11]; 0.35 with NCI-H460 [12]. The TGI result with SK-OV-3 [8] was “Dose-Dependent Effect”. The “fold change (FC)” value in the series on NCI-H1703 is recorded as 1.5.

Usually IC50 stands for the concentration needed to halve the response being measured. Usually inhibition in vivo stands for the drop in the measured response relative to a control, in per cent. A low value points to little suppression.
